Measurements as given in ChEMBL document CHEMBL2203171, “The use of small molecule probes to study spatially separated stimulus-induced signaling pathways” (Bioorg Med Chem Lett, 2012).
Activity calls are given as the source filed them. The rule behind the calls is not given here.

Experiments:
Type in all cases: cell-based
[1] = biological target: T1, Toll-like receptor 9 (Mus musculus) (UniProt Q9EQU3); assay: Inhibition of MyD88 recruitment to TLR9 in C57BL/6 mouse BMDM cells assessed as inhibition of CpG-induced IkappaBalpha degradation up to 90 mins by Western blot analysis
T1 sequence (whole entry): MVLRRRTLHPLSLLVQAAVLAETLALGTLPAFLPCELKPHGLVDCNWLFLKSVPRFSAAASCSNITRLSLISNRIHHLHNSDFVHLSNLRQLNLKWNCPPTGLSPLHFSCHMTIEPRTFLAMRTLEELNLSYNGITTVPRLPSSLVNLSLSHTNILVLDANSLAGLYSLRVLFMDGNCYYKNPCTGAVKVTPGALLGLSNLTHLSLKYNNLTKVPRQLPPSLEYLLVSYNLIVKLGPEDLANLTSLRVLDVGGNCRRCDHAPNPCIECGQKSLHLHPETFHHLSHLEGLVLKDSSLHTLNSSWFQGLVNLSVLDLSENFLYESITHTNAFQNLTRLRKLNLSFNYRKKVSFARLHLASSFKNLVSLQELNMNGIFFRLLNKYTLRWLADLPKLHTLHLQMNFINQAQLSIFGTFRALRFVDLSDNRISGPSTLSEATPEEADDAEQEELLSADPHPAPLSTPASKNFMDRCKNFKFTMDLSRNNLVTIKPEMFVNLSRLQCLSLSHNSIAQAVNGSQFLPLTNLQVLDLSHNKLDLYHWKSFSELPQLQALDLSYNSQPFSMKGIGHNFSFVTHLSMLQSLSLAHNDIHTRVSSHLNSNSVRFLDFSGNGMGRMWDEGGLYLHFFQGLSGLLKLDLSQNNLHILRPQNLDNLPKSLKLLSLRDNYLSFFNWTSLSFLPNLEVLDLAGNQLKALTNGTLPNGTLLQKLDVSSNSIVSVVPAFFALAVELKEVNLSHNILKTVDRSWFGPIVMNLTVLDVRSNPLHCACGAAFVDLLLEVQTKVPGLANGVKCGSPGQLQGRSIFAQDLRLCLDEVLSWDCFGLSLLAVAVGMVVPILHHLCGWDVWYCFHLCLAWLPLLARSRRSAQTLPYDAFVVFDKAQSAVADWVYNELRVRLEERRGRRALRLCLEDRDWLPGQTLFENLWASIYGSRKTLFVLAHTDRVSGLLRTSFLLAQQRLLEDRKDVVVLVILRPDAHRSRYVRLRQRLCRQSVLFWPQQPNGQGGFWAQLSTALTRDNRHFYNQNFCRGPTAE
In short: (§1)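 Bone marrow macrophages from C57BL/6 mice, grown in 70% growth medium (DMEM, 10% FBS) plus 30% L929-conditioned medium and given fresh medium 12-14 h before stimulation. Stimuli: IL-1 40 ng/ml, HKSA ~10^8 cfu/ml, pI:pC 50 μg/ml or CpG 10 μg/ml, ± compound at 10 μM (final) added from a 200x DMSO stock. IκBα and p38 profiled by immunoblot. Three independent experiments, quantitated and normalized.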

[2] = biological target: T2, Inhibitor of nuclear factor kappa-B kinase subunit beta (Mus musculus) (UniProt O88351); assay: Inhibition of IKKbeta in C57BL/6 mouse BMDM cells assessed as inhibition of LPS-induced IkappaBalpha degradation at 50 uM up to 90 mins by Western blot analysis
T2 sequence (whole entry): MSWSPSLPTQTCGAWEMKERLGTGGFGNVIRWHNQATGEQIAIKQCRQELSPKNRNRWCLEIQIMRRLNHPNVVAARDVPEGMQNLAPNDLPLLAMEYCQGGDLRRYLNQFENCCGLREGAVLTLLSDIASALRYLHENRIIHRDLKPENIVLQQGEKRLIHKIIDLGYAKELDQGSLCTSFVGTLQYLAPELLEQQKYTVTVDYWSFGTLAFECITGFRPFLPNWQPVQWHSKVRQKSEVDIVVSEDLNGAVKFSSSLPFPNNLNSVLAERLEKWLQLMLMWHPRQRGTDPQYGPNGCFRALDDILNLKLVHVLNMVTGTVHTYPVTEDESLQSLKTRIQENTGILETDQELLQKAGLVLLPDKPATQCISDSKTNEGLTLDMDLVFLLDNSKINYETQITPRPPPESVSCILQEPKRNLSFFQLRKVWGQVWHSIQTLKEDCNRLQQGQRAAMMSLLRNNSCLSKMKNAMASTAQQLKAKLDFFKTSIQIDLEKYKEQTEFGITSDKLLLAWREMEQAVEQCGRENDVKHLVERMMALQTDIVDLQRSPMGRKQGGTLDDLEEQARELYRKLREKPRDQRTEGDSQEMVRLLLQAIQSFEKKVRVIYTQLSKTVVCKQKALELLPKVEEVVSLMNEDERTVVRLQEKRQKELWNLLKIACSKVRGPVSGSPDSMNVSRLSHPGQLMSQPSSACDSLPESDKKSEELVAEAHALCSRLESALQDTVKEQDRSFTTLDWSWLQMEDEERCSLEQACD

[3] = biological target: T3, Toll-like receptor 3 (Mus musculus) (UniProt Q99MB1); assay: Inhibition of TRIF recruitment to TLR3 in C57BL/6 mouse BMDM cells assessed as inhibition of pI:pC-induced IkappaBalpha phosphorylation up to 90 mins by Western blot analysis; in short: as §1
T3 sequence (whole entry): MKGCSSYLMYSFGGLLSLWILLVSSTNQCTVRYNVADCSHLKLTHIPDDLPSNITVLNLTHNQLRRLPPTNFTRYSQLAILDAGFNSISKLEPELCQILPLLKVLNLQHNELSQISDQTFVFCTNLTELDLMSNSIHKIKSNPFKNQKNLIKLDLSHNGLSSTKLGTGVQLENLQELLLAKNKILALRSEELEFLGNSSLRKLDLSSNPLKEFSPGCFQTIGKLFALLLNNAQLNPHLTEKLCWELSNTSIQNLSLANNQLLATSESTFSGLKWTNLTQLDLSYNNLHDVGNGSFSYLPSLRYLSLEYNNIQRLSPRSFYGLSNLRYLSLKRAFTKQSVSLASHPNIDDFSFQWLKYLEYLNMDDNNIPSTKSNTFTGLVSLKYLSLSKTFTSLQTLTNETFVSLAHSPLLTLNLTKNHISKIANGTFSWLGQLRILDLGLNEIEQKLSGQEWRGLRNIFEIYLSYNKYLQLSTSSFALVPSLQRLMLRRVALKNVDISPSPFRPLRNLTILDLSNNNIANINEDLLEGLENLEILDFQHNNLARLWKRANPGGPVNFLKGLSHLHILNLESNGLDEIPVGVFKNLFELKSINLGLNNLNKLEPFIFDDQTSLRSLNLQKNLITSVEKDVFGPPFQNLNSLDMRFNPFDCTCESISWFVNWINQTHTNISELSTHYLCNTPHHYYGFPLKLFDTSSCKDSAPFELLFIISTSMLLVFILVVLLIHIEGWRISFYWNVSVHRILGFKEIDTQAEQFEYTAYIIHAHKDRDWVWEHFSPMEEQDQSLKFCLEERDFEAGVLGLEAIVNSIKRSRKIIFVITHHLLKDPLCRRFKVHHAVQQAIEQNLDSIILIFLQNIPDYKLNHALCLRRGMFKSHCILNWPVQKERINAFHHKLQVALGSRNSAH

| Structure (SMILES) | inhibition [1] | inhibition (active/not active) [2] | inhibition [3] |
| --- | --- | --- | --- |
| O=C(CCCCCN1C(=O)CCC1=O)Oc1ccc2cc(C(C(=O)NCc3ccccc3)N(C(=O)Cc3ccc4c(c3)OCO4)C3CC3)ccc2c1 (centres undefined) | Active | inactive | Active |
| O=C(CCCCCN1C(=O)C=CC1=O)Oc1ccc2cc(C(C(=O)NCc3ccccc3)N(C(=O)Cc3ccc4c(c3)OCO4)C3CC3)ccc2c1 (centres undefined) | Active | Active | Active |
| O=C(CCCCCCCC(=O)ON1C(=O)CCC1=O)Oc1ccc2cc(C(C(=O)NCc3ccccc3)N(C(=O)Cc3ccc4c(c3)OCO4)C3CC3)ccc2c1 (centres undefined) | Active | Active | Active |
